Results on two compounds are retold here after ChEMBL document CHEMBL3392996, “Non-transpeptidase binding arylthioether β-lactams active against Mycobacterium tuberculosis and Moraxella catarrhalis” (2015).

Converted amounts (≈) assume the structure as drawn. The source made the active and inactive calls.

Test [1] deals with Mycobacterium tuberculosis. Briefly: Antimicrobial activity against Mycobacterium tuberculosis H37Rv incubated for 48 hrs by microdilution broth method. The test is classed as functional. In general terms: Dilution methods test growth across graded concentrations, often in twofold steps.
Test [2] concerns Escherichia coli. The test can be described thus: Antimicrobial activity against extended spectrum beta-lactamase producing Escherichia coli MISC 262 incubated for 48 hrs by microdilution broth method. The test is classed as functional, organism-based. The procedure, abridged: (§1)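 Stocks in DMSO were diluted at least 10-fold into Mueller-Hinton broth, then 2-fold serially diluted in MH from 500 to 15.6 μg/ml. Bacteria were added, with DMSO-only dilution controls, and incubated at 37 °C for 48 h. Growth was scored at 24 and 48 h. MIC was the lowest concentration with no growth. Run in quadruplicate.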

Test [3] deals with Klebsiella pneumoniae. Briefly: Antimicrobial activity against extended spectrum beta-lactamase and carbapenemase producing Klebsiella pneumoniae ESBL L174 incubated for 48 hrs by microdilution broth method. The test is classed as functional, organism-based. The essentials: as §1
Another test relates to Pseudomonas aeruginosa. The test can be described thus: Antimicrobial activity against Pseudomonas aeruginosa ATCC 27853 incubated for 48 hrs by microdilution broth method. The test is classed as functional, organism-based. The essentials:
as §1

Test [4] concerns Citrobacter freundii. Briefly: Antimicrobial activity against extended spectrum beta-lactamase producing Citrobacter freundii Citro 314 incubated for 48 hrs by microdilution broth method. The test is classed as functional, organism-based. The essentials: as §1
For test [5], the system named is Klebsiella pneumoniae. The test can be described thus: Antimicrobial activity against AmpC producing Klebsiella pneumoniae KLEB 249 incubated for 48 hrs by microdilution broth method. The test is classed as functional, organism-based. The procedure, abridged:
as §1

The subject of test [6] is Moraxella catarrhalis. The test can be described thus: Antimicrobial activity against Moraxella catarrhalis clinical isolates incubated for 48 hrs by microdilution broth method. It is filed as functional. The procedure, abridged:
as §1

The test system of test [7] is Acinetobacter baumannii. Briefly: Antimicrobial activity against extended spectrum beta-lactamase and carbapenemase producing Acinetobacter baumannii L187 incubated for 48 hrs by microdilution broth method. It is filed as functional, organism-based. The essentials: as §1
The subject of test [8] is Acinetobacter baumannii. Briefly: Antimicrobial activity against extended spectrum beta-lactamase and carbapenemase producing Acinetobacter baumannii L186 incubated for 48 hrs by microdilution broth method. The test is classed as functional, organism-based. The essentials: as §1
The test system of a further test is Enterococcus faecalis. The test can be described thus: Antimicrobial activity against Enterococcus faecalis ATCC 29212 incubated for 48 hrs by microdilution broth method. The test is classed as functional, organism-based. The essentials:
as §1

The test system of another test is Staphylococcus aureus. The test can be described thus: Antimicrobial activity against Staphylococcus aureus ATCC 25923 incubated for 48 hrs by microdilution broth method. It is filed as functional, organism-based. The essentials: as §1
Test [9] concerns Klebsiella pneumoniae. Briefly: Antimicrobial activity against AmpC producing Klebsiella pneumoniae MISC 304 incubated for 48 hrs by microdilution broth method. It is filed as functional, organism-based. The procedure, abridged:
as §1

For test [10], the system named is Escherichia coli. Briefly: Antimicrobial activity against broad spectrum beta-lactamase producing Escherichia coli GB 8 incubated for 48 hrs by microdilution broth method. The test is classed as functional, organism-based. The procedure, abridged: as §1
Test [11] relates to Acinetobacter baumannii. The test can be described thus: Antimicrobial activity against extended spectrum beta-lactamase and carbapenemase producing Acinetobacter baumannii L185 incubated for 48 hrs by microdilution broth method. It is filed as functional, organism-based. The procedure, abridged: as §1
Test [12] deals with Escherichia coli. The test can be described thus: Antimicrobial activity against extended spectrum beta-lactamase and carbapenemase producing Escherichia coli ESBL L109 incubated for 48 hrs by microdilution broth method. The test is classed as functional, organism-based. The procedure, abridged: as §1
In test [13] the test system is Klebsiella pneumoniae. Briefly: Antimicrobial activity against extended spectrum beta-lactamase and carbapenemase producing Klebsiella pneumoniae KPC L133 incubated for 48 hrs by microdilution broth method. It is filed as functional, organism-based. The essentials:
as §1

Test [14] deals with Escherichia coli. The test can be described thus: Antimicrobial activity against Escherichia coli ATCC 25922 incubated for 48 hrs by microdilution broth method. It is filed as functional, organism-based. The procedure, abridged: as §1
For test [15], the system named is Escherichia coli. Briefly: Antimicrobial activity against extended spectrum beta-lactamase and carbapenemase producing Escherichia coli ESBL L108 incubated for 48 hrs by microdilution broth method. The test is classed as functional, organism-based. The procedure, abridged:
as §1

In test [16] the test system is Moraxella catarrhalis. The test can be described thus: Bactericidal activity against Moraxella catarrhalis clinical isolates incubated for 48 hrs by microdilution broth method and standard plating method. The test is classed as functional. The procedure, abridged: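 Broth microdilution in Mueller-Hinton broth, 2-fold series from 500 to 15.6 μg/ml, with DMSO-only controls, 37 °C for 48 h. Wells showing no growth were plated (10 μL) on MH agar. MBC was the lowest concentration giving no growth on plating. Run in quadruplicate.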

Test [17] deals with Stenotrophomonas maltophilia. Briefly: Antimicrobial activity against metallo beta-lactamases producing Stenotrophomonas maltophilia GM24 incubated for 48 hrs by microdilution broth method. It is filed as functional, organism-based. The procedure, abridged:
as §1

Test [18] has as its system Citrobacter freundii. The test can be described thus: Antimicrobial activity against AmpC producing Citrobacter freundii CITRO 21 incubated for 48 hrs by microdilution broth method. The test is classed as functional, organism-based. The essentials:
as §1

The subject of test [19] is Escherichia coli. Briefly: Antimicrobial activity against broad spectrum beta-lactamase producing Escherichia coli MISC 206 incubated for 48 hrs by microdilution broth method. It is filed as functional, organism-based. The procedure, abridged:
as §1

The term MIC denotes the least concentration at which growth counts as inhibited. By MBC is commonly meant the smallest concentration meeting the test's criterion for killing. A lower MBC goes with more potent killing. As to `O=C1CC(Sc2ccc(C(F)(F)F)cc2)N1C(=O)NCc1ccccc1` (racemic), the MIC was found to be 12.5 µg/mL (≈ 32.9 µM) in [1] and 1.62 µg/mL (≈ 4.27 µM) in the test with Moraxella catarrhalis [6]. The MIC entry with Escherichia coli [2], in the test on Klebsiella pneumoniae [3], in the test on Pseudomonas aeruginosa, in the test on Citrobacter freundii [4], in the test on Klebsiella pneumoniae [5] and with Acinetobacter baumannii [7] was “inactive” in each case. The MIC entry in the test with Acinetobacter baumannii [8], in the test with Enterococcus faecalis, in the test with Staphylococcus aureus, in the test on Klebsiella pneumoniae [9], in the test on Escherichia coli [10] and in the test with Acinetobacter baumannii [11] was “inactive” throughout. Besides, the MIC entry (in the test with Escherichia coli [12]; with Klebsiella pneumoniae [13]; with Escherichia coli [14]; with Escherichia coli [15]; in test [17]; in the test on Citrobacter freundii [18]) was “inactive” throughout. For the same compound, the MIC result in the test on Escherichia coli [19] was “inactive”. Further, the MBC with Moraxella catarrhalis [16] turned out to be 12.5 µg/mL (≈ 32.9 µM).

Take `O=C1CC(Sc2cccc(C(F)(F)F)c2)N1C(=O)NCc1ccccc1` (racemic): the MIC is 25 µg/mL (≈ 65.7 µM) in test [1] and 3.12 µg/mL (≈ 8.22 µM) with Moraxella catarrhalis [6]. Besides, the MIC entry in the test on Escherichia coli [2], in the test on Klebsiella pneumoniae [3], with Pseudomonas aeruginosa, with Citrobacter freundii [4], in the test with Klebsiella pneumoniae [5] and in the test with Acinetobacter baumannii [7] was “inactive” throughout. Further, the MIC result in the test with Acinetobacter baumannii [8], in the test on Enterococcus faecalis, in the test with Staphylococcus aureus, with Klebsiella pneumoniae [9], with Escherichia coli [10] and in the test with Acinetobacter baumannii [11] was “inactive” each time. In addition, the MIC entry (in the test with Escherichia coli [12]; with Klebsiella pneumoniae [13]; in the test with Escherichia coli [14]; with Escherichia coli [15]; in test [17]; with Citrobacter freundii [18]) was “inactive” in each case. In addition, in the test with Escherichia coli [19], the MIC entry was “inactive”. In addition, the MBC against Moraxella catarrhalis [16] turned out to be 6.25 µg/mL (≈ 16.4 µM).
